According to ChEMBL document CHEMBL3085732, “Synthesis and pharmacological evaluation of aminothiazolomorphinans at the mu and kappa opioid receptors” (J Med Chem, 2013):
Calls of active or inactive are those of the source.

Assays:
[1] = target: T1, Kappa-type opioid receptor (Homo sapiens, UniProt P41145); assay: Agonist activity at human kappa opioid receptor transfected in CHO cells assessed as stimulation of [35S]GTPgammaS binding after 60 mins by scintillation counting analysis; format: functional, cell-based
Outline: (§1)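 Membranes from CHO cells stably expressing human KOR (15 μg protein/tube) or MOR (7.5 μg protein/tube) were incubated for 60 min at 30 °C with 12 compound concentrations, 3 μM GDP and […] [35S]GTPγS. Nonspecific binding used 10 μM GTPγS. Filtration, scintillation counting; % stimulation over basal. ≥3 experiments, triplicate.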

[2] = target: T2, Mu-type opioid receptor (Homo sapiens, UniProt P35372); assay: Displacement of [3H]-DAMGO from human mu opioid receptor transfected in CHO cells after 60 mins; format: cell-based
[3] = target: T1, Kappa-type opioid receptor; assay: Agonist activity at human kappa opioid receptor transfected in CHO cells assessed as stimulation of [35S]GTPgammaS binding after 60 mins by scintillation counting analysis relative to control; format: functional, cell-based; outline: as §1
[4] = target: T2, Mu-type opioid receptor; assay: Antagonist activity at human mu opioid receptor transfected in CHO cells assessed as inhibition of DAMGO-induced [35S]GTPgammaS binding after 60 mins by scintillation counting analysis relative to control; format: functional, cell-based
Outline: (§2)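 Membranes from CHO cells expressing human MOR (7.5 μg protein/tube) were incubated with test compound plus 200 nM DAMGO, 3 μM GDP and […] [35S]GTPγS. Incubation was 60 min at 30 °C in Tris/MgCl2/NaCl/EGTA buffer, pH 7.4. Bound label was measured by filtration and scintillation counting. At least 3 experiments, each in triplicate.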

[5] = species: Homo sapiens; assay: Selectivity ratio of Ki for human mu opioid receptor to Ki for human kappa opioid receptor
[6] = target: T1, Kappa-type opioid receptor; assay: Displacement of [3H]-U69593 from human kappa opioid receptor transfected in CHO cells after 60 mins; format: cell-based
[7] = target: T2, Mu-type opioid receptor; assay: Agonist activity at human mu opioid receptor transfected in CHO cells assessed as stimulation of [35S]GTPgammaS binding after 60 mins by scintillation counting analysis relative to control; format: functional, cell-based; outline: as §1
[8] = target: Delta-type opioid receptor (Homo sapiens, UniProt P41143); assay: Displacement of [3H]-naltrindole from human delta opioid receptor transfected in CHO cells after 3 hrs; format: cell-based
[9] = species: Homo sapiens; assay: Selectivity ratio of Ki for human delta opioid receptor to Ki for human kappa opioid receptor
[10] = target: T2, Mu-type opioid receptor; assay: Antagonist activity at human mu opioid receptor transfected in CHO cells assessed as inhibition of DAMGO-induced [35S]GTPgammaS binding after 60 mins by scintillation counting analysis; format: functional, cell-based; outline: as §2
[11] = target: T2, Mu-type opioid receptor; assay: Agonist activity at human mu opioid receptor transfected in CHO cells assessed as stimulation of [35S]GTPgammaS binding after 60 mins by scintillation counting analysis; format: functional, cell-based; outline: as §1
[12] = target: T2, Mu-type opioid receptor; assay: Antagonist activity at human mu opioid receptor transfected in CHO cells assessed as inhibition of […] [35S]GTPgammaS binding after 60 mins by scintillation counting analysis relative to control; format: functional, cell-based
[13] = tested on: Rattus norvegicus; assay: Toxicity in Sprague-Dawley rat assessed as suppression of intracranial self-stimulation reward function at 4 mg/kg, ip measured over 15 to 60 mins; format: organism-based; parameters: dose 4 mg/kg, route intraperitoneal; conditions: in vivo
Outline: (§3)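 Male Sprague-Dawley rats with lateral hypothalamic medial forebrain bundle electrodes were given test drug i.p. in increasing doses (n=6/cohort). One series was 0–4.0 mg/kg in 20% DMSO/water; the other was 1.0–30.0 mg/kg in 0.9% saline. ICSS thresholds and maximum response rates were measured over four 15-min rate-frequency trials after baseline. Results were expressed as 100 × post/pre-treatment.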

[14] = tested on: Rattus norvegicus; assay: Toxicity in Sprague-Dawley rat assessed as suppression of intracranial self-stimulation reward function at 0.25 to 2 mg/kg, ip measured for 1 hr; format: organism-based; parameters: dose 0.25-2 mg/kg, route intraperitoneal; conditions: in vivo; outline: as §3
[15] = tested on: Rattus norvegicus; assay: (§4) Reduction of reward potentiation effect of cocaine in ip dosed Sprague-Dawley rat assessed as blockade of cocaine-madiated reduction of intracranial self-stimulation threshold administered for 15 mins prior to cocaine challenge measured 15 mins post dose and 1 hr post cocaine challenge; format: functional, organism-based
Outline: (§5)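 Male Sprague-Dawley rats carried medial forebrain bundle electrodes and were trained by the rate-frequency method to stable thresholds (n=6/cohort). Baseline came from three 15-min functions. Test drug was given i.p. in increasing doses: 0, 0.5, 1.0, 2.0 mg/kg, or 0, 3.0, 10.0, 30.0 mg/kg. […] Data were expressed as 100 × post/pre.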

[16] = tested on: Rattus norvegicus; assay: as §4, with “threshold at 3 to 30 mg/kg” for “threshold”; format: functional, organism-based; outline: as §5
[17] = tested on: Rattus norvegicus; assay: Toxicity in Sprague-Dawley rat assessed as suppression of intracranial self-stimulation reward function at 1 to 30 mg/kg, ip measured for 1 hr; format: organism-based; parameters: dose 1-30 mg/kg, route intraperitoneal; conditions: in vivo; outline: as §3

T2 sequence (P35372 whole entry): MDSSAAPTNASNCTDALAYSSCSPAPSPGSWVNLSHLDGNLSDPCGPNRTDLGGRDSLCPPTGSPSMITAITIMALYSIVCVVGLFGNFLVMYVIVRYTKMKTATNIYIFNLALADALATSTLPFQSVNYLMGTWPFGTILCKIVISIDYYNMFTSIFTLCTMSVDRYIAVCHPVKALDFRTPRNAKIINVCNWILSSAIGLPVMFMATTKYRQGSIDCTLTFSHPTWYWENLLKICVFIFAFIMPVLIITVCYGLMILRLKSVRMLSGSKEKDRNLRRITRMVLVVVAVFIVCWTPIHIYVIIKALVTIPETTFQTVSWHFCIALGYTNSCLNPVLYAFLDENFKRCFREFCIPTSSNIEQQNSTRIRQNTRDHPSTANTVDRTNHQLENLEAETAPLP
T1 sequence (P41145 whole entry): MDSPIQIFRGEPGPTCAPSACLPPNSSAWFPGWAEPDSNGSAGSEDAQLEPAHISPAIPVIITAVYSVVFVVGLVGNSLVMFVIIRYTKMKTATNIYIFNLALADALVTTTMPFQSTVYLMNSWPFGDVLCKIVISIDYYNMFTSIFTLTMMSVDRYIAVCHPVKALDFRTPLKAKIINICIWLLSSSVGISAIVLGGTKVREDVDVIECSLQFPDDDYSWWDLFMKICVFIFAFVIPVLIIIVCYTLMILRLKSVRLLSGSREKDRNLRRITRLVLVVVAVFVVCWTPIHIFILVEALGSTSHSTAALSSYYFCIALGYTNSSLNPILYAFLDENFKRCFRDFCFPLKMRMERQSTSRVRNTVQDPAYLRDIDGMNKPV
Delta-type opioid receptor, sequence (P41143 whole entry): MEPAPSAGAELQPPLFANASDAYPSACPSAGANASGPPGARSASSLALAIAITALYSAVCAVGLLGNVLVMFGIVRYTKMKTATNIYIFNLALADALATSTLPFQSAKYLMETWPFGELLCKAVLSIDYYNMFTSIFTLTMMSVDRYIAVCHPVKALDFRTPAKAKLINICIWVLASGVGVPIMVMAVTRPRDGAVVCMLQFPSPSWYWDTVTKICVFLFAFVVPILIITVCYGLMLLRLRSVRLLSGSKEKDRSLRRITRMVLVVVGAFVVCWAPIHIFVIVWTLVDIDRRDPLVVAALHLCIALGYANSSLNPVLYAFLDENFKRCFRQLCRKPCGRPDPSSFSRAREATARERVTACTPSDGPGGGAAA

Compound | EC50 [1] [nM] | Ki [2] [nM] | Emax [3] [%] | Imax [4] [%] | Ratio Ki [5] | Ki [6] [nM] | Emax [7] [%] | Ki [8] [nM] | Ratio Ki [9] | IC50 [10] [nM] | EC50 [11] [nM] | Imax [12] | Activity [13] | Activity [14] | Activity [15] | Activity [16] | Activity [17]
CNc1nc2c(s1)C[C@H]1[C@H]3Cc4ccc(OC)cc4[C@@]1(CCN3CC1CC1)C2 | 97 | 9.6 | 140 | 76 | 2.7 | 3.6 | 28 | 1.6 | 0.44 | 650 | 51 | inactive | – | – | – | – | –
Nc1nc2cc3c(cc2s1)C[C@@H]1[C@@H]2CCCC[C@]32CCN1CC1CC1 | – | – | – | – | – | – | – | – | – | – | – | inactive | – | – | – | – | –
Oc1ccc2c(c1)[C@@]13CCCC[C@H]1[C@@H](C2)N(CC1CCC1)CC3 [BUTORPHAN] | – | – | – | – | – | – | – | – | – | – | – | – | Toxic | Non-toxic | Dose-dependent effect | – | –
Nc1nc2c(s1)C[C@H]1[C@H]3Cc4ccc(O)cc4[C@@]1(CCN3CC1CC1)C2 | 0.61 | – | 59 | – | – | – | – | – | – | – | – | 49% | – | – | – | inactive | Non-toxic
CNc1nc2c(s1)C[C@H]1[C@H]3Cc4ccc(O)cc4[C@@]1(CCN3CC1CC1)C2 | 1.3 | 0.14 | 85 | 76 | 1.7 | 0.084 | 25 | 0.43 | 5.1 | 2.5 | 0.52 | 27% | – | – | – | – | –
COc1ccc2c(c1)[C@]13CCN(CC4CC4)[C@H](C2)[C@@H]1Cc1sc(N)nc1C3 | 49 | 6.7 | 140 | 69 | 3.5 | 1.9 | 24 | 13 | 6.8 | 640 | 39 | inactive | – | – | – | – | –
COc1ccc2c(c1)[C@]13CCN(CC4CC4)[C@H](C2)[C@@H]1Cc1sc(NC(C)=O)nc1C3 | 140 | 6.6 | 120 | 60 | 0.73 | 9 | 47 | 4.6 | 0.51 | 500 | 80 | inactive | – | – | – | – | –
